Measurements published in ChEMBL document CHEMBL4184244, “Synthesis, kinetics and inhibition of Escherichia coli Heptosyltransferase I by monosaccharide analogues of Lipid A” (Bioorg Med Chem Lett, 2018).
Active and inactive are the calls of the source. The rule behind the calls is not given here.

T1: Lipopolysaccharide heptosyltransferase 1 (Escherichia coli (strain K12)) (UniProt P24173)
T1 sequence (whole entry): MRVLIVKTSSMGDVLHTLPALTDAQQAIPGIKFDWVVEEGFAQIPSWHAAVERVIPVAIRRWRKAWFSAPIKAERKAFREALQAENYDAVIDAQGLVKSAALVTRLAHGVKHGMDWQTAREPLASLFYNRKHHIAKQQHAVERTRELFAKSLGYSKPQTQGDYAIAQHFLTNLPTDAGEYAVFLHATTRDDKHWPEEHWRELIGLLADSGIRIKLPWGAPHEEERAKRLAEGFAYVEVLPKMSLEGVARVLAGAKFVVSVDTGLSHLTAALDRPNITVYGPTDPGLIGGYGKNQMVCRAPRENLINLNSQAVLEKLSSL

T2: Lipopolysaccharide heptosyltransferase 1 (Escherichia coli (strain K12), UniProt P24173)
T2 sequence (P24173 whole entry): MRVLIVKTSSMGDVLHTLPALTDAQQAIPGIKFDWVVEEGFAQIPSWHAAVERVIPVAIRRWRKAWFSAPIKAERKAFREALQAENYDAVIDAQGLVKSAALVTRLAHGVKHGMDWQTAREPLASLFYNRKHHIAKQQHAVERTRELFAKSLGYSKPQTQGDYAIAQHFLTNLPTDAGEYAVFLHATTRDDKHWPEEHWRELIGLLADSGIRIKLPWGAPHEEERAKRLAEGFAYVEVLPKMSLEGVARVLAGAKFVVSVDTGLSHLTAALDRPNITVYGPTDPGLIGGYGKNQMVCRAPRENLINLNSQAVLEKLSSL


Assays:
[1] = molecular target: T1, Lipopolysaccharide heptosyltransferase 1 (Escherichia coli (strain K12)); experiment: Inhibition of Escherichia coli Heptosyltransferase I assessed as reduction in ADP release at 1 mM using ODLA and ADP-heptose substrates in presence of phospho(enol)pyruvate and NADH by pyruvate kinase and LDH based ADP/NADH coupling assay
[2] = molecular target: T1, Lipopolysaccharide heptosyltransferase 1 (Escherichia coli (strain K12)); experiment: Substrate activity at Escherichia coli Heptosyltransferase I assessed as ADP release at 100 uM using phospho(enol)pyruvate and NADH by pyruvate kinase and LDH based ADP/NADH coupling assay
Outline: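 Screening for acceptor-substrate (nucleophile) use by HepI. Each compound replaces the normal Kdo2-Lipid A-type acceptor. ADP-heptose is the heptose donor. Free glucose and galactose and their α- and β-methyl glycosides were screened the same way before the synthesized compounds.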

[3] = molecular target: T2, Lipopolysaccharide heptosyltransferase 1; experiment: Inhibition of Escherichia coli Heptosyltransferase I assessed as reduction in ADP release using ODLA and ADP-heptose substrates in presence of phospho(enol)pyruvate and NADH by pyruvate kinase and LDH based ADP/NADH coupling assay
[4] = compound: CCCC/C=C/CO[C@@H]1O[C@H](CO)[C@@H](O)[C@H](O)[C@H]1O; experiment: (§1) Noncompetitive mixed type inhibition of Escherichia coli Heptosyltransferase I assessed as reduction in ADP release by measuring ADP-heptose Km at 1000 uM using ODLA and ADP-heptose substrates in presence of phospho(enol)pyruvate and NADH by pyruvate kinase and LDH dependent ADP/NADH coupling assay based Lineweaver-Burk plot
[5] = compound: CCCC/C=C/CO[C@@H]1O[C@H](CO)[C@@H](O)[C@H](O)[C@H]1O; experiment: as §1, with “Kcat” for “Km”, “100” for “1000”
[6] = compound: CCCC/C=C/CO[C@@H]1O[C@H](CO)[C@@H](O)[C@H](O)[C@H]1O; experiment: as §1, with “100” for “1000”
[7] = compound: CCCC/C=C/CO[C@@H]1O[C@H](CO)[C@@H](O)[C@H](O)[C@H]1O; experiment: as §1, with “Noncompetitive” for “Noncompetitive mixed type”, “measuring ODLA” for “measuring ADP-heptose”, “at 100” for “at 1000”
[8] = compound: CCCC/C=C/CO[C@@H]1O[C@H](CO)[C@@H](O)[C@H](O)[C@H]1O; experiment: as §1, with “Noncompetitive” for “Noncompetitive mixed type”, “ODLA Kcat” for “ADP-heptose Km”, “10” for “1000”
[9] = compound: CCCC/C=C/CO[C@@H]1O[C@H](CO)[C@@H](O)[C@H](O)[C@H]1O; experiment: as §1, with “Noncompetitive” for “Noncompetitive mixed type”, “ODLA Kcat” for “ADP-heptose Km”, “100” for “1000”
[10] = compound: CCCC/C=C/CO[C@@H]1O[C@H](CO)[C@@H](O)[C@H](O)[C@H]1O; experiment: as §1, with “Noncompetitive” for “Noncompetitive mixed type”, “measuring ODLA” for “measuring ADP-heptose”
[11] = compound: CCCC/C=C/CO[C@@H]1O[C@H](CO)[C@@H](O)[C@H](O)[C@H]1O; experiment: as §1, with “Noncompetitive” for “Noncompetitive mixed type”, “measuring ODLA” for “measuring ADP-heptose”, “at 10” for “at 1000”
[12] = compound: CCCC/C=C/CO[C@@H]1O[C@H](CO)[C@@H](O)[C@H](O)[C@H]1O; experiment: as §1, with “Noncompetitive” for “Noncompetitive mixed type”, “ODLA Kcat” for “ADP-heptose Km”
[13] = compound: CCCC/C=C/CO[C@@H]1O[C@H](CO)[C@@H](O)[C@H](O)[C@H]1O; experiment: as §1, with “Kcat” for “Km”, “10” for “1000”
[14] = compound: CCCC/C=C/CO[C@@H]1O[C@H](CO)[C@@H](O)[C@H](O)[C@H]1O; experiment: as §1, with “10” for “1000”
[15] = compound: CCCC/C=C/CO[C@@H]1O[C@H](CO)[C@@H](O)[C@H](O)[C@H]1O; experiment: as §1, with “Kcat” for “Km”

| Molecule | inhibition [1] | Activity [2] | Ki [3] | further results |
| --- | --- | --- | --- | --- |
| CO[C@H]1O[C@H](CO)[C@H](O)[C@H](O)[C@H]1O | 8.8% | inactive | – | – |
| CO[C@@H]1O[C@H](CO)[C@H](O)[C@H](O)[C@H]1O | 7% | inactive | – | – |
| CCCCCC/C=C/CO[C@H]1O[C@H](CO)[C@@H](O)[C@H](O)[C@H]1O | 16.7% | inactive | – | – |
| C=CCO[C@@H]1O[C@H](CO)[C@H](O)[C@H](O)[C@H]1O | 10% | inactive | – | – |
| CCCCCC/C=C/CO[C@@H]1O[C@H](CO)[C@@H](O)[C@H](O)[C@H]1O | 4.2% | inactive | – | – |
| CCCC/C=C/CO[C@@H]1O[C@H](CO)[C@H](O)[C@H](O)[C@H]1O | 22.6% | inactive | 570 µM | – |
| CCCCCC/C=C/CO[C@H]1O[C@H](CO)[C@H](O)[C@H](O)[C@H]1O | 8.8% | inactive | – | – |
| CCCCCCCC/C=C/CO[C@@H]1O[C@H](CO)[C@@H](O)[C@H](O)[C@H]1O | 23.4% | inactive | 520 µM | – |
| CCCCC/C=C/CO[C@@H]1O[C@H](CO)[C@H](O)[C@H](O)[C@H]1O | 7.8% | inactive | – | – |
| CCCCCC/C=C/CO[C@@H]1O[C@H](CO)[C@H](O)[C@H](O)[C@H]1O | 6.3% | inactive | – | – |
| CO[C@@H]1O[C@H](CO)[C@@H](O)[C@H](O)[C@H]1O | 19.5% | inactive | 680 µM | – |
| OC[C@H]1OC(O)[C@H](O)[C@@H](O)[C@@H]1O (stereo partly specified) [DEXTROSE] | – | inactive | 280 µM | – |
| CCCC/C=C/CO[C@@H]1O[C@H](CO)[C@@H](O)[C@H](O)[C@H]1O | 29.7% | inactive | 340 µM | – |
| CCCCCCCC/C=C/CO[C@H]1O[C@H](CO)[C@@H](O)[C@H](O)[C@H]1O | inactive | inactive | – | – |
| CCCCCCCCO[C@@H]1O[C@H](CO)[C@@H](O)[C@H](O)[C@H]1O | 8.3% | inactive | – | – |
| O=C[C@H](O)[C@@H](O)[C@@H](O)[C@H](O)CO [GALACTOSE] | 28.5% | inactive | 500 µM | – |
| CCCCC/C=C/CO[C@@H]1O[C@H](CO)[C@@H](O)[C@H](O)[C@H]1O | 11.9% | inactive | – | – |
| CO[C@H]1O[C@H](CO)[C@@H](O)[C@H](O)[C@H]1O | 27.8% | inactive | 370 µM | – |
| CCCCCCCC/C=C/CO[C@@H]1O[C@H](CO)[C@H](O)[C@H](O)[C@H]1O | 5% | inactive | – | – |
| CCCCCCCC/C=C/CO[C@H]1O[C@H](CO)[C@H](O)[C@H](O)[C@H]1O | inactive | inactive | – | – |
| C=CCO[C@@H]1O[C@H](CO)[C@@H](O)[C@H](O)[C@H]1O | 19.6% | inactive | 650 µM | – |
| Lipopolysaccharide heptosyltransferase 1 (Escherichia coli (strain K12)), P24173 (protein) MRVLIVKTSSMGDVLHTLPALTDAQQAIPGIKFDWVVEEGFAQIPSWHAAVERVIPVAIRRWRKAWFSAPIKAERKAFREALQAENYDAVIDAQGLVKSAALVTRLAHGVKHGMDWQTAREPLASLFYNRKHHIAKQQHAVERTRELFAKSLGYSKPQTQGDYAIAQHFLTNLPTDAGEYAVFLHATTRDDKHWPEEHWRELIGLLADSGIRIKLPWGAPHEEERAKRLAEGFAYVEVLPKMSLEGVARVLAGAKFVVSVDTGLSHLTAALDRPNITVYGPTDPGLIGGYGKNQMVCRAPRENLINLNSQAVLEKLSSL | – | – | – | Km [4]: 38 µM; kcat [5]: 1.6 s⁻¹; Km [6]: 135 µM; Km [7]: 108 µM; kcat [8]: 1.4 s⁻¹; kcat [9]: 1.3 s⁻¹; Km [10]: 65 µM; Km [11]: 114 µM; kcat [12]: 0.9 s⁻¹; kcat [13]: 2.8 s⁻¹; Km [14]: 277 µM; kcat [15]: 0.76 s⁻¹ |
